# Assay outcomes deposited in PubChem by several laboratories.
# Runt-CBFb FRET – Runt domain-CBFb interaction inhibition | hit rate 0.46% among 220,000 | inhibition, % at 20 µM | Cerulean-Runt/Venus-CBFb FRET ratio 530/480, 1 h;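 active = inhibition over about 50% at 20 µM in the single-dose screen, limit read from the data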
# Target sequence (Q01196 whole entry, looked up, the tested form may be a part): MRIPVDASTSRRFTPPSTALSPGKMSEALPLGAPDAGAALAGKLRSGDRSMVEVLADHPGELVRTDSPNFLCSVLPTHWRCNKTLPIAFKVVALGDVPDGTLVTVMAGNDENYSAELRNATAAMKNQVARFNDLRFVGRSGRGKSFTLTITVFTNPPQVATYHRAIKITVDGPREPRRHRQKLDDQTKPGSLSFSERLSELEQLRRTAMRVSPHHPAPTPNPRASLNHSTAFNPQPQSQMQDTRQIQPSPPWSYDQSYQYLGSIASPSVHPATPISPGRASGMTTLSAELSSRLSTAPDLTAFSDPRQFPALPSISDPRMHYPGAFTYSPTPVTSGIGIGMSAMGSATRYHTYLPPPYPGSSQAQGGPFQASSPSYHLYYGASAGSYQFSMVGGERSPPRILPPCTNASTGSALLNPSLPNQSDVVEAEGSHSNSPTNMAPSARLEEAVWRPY
# Target sequence (Q13951 whole entry, looked up, the tested form may be a part): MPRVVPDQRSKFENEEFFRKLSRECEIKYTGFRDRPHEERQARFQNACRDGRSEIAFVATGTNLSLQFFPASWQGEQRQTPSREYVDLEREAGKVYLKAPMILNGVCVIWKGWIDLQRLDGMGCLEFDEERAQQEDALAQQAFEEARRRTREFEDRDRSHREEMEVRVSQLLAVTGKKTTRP
#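 Assay system: Cerulean-Runt domain / Medium: Tris 50 mM pH 7.5, KCl, K2SO4, 0.01% BSA / Timing: protein complex preformed 1 h, compound exposure 1 h, room temperature, dark / Measured by: FRET, excitation 422 nm, emission at 530 and 480 nm / Evaluation: loss of energy transfer signal / Control set: 5 µM unlabeled CBFb as full-inhibition high control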
# Runt-SMMHC FRET – blocks binding of human RUNX1 Runt domain to CBFb-SMMHC; hit rate 0.74% among 220,000; Q01196+Q13951; Cerulean-Runt/Venus-CBFb-SMMHC FRET ratio 530/480, 1 h; inhibition, % at 20 µM;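 active = mean inhibition across duplicate retests at 20 µM reaching about 50%, limit read from the data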;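 also: inhibitors lower the FRET ratio by blocking Runt binding to CBFb-SMMHC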
# AI-2 QS mod – modulators of Vibrio harveyi AI-2 quorum sensing system; activity change, % at 7.5 µM; hit rate 0.4% among 300,000; Vibrio harveyi JMH597 AI-2 luminescence/OD600 ratio, 9 h; hits give low values; strain lacks LuxN and CqsS sensors; 0 = neutral-control median; AID 2094; in the data active = activity change below about -75%, passing the limit was not always enough; inconclusive = no clear call, values can overlap the other calls;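 also: luminescence divided by OD600 gain over 9 h not by final OD600 alone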
# RanGTP-Impb inh – inhibitors of RanGTP-importin-beta interaction, primary screen, biochemical, FRET, CFP-Ran, YFP-importin-beta, homogeneous; cell-free CFP-Ran/YFP-importin-beta FRET ratio; inhibition, % (concentration not given with the values); hit rate 1.1% among 300,000; AID 2216;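 active = more than half of the replicate wells show a fall in the fluorescence ratio signal beyond about 16%, limit read from the data, passing the limit was not always enough; inconclusive = exactly half of the replicate wells pass the set limit; inactive = fewer than half of replicates pass the limit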
# KLK7 zymogen act – activators of human kallikrein-7 zymogen; P49862; purified proKLK7, EDANS-DABCYL substrate fluorescence; 100% is mature enzyme control, 0% vehicle; activation, % at 7 µM; hit rate 0.9% among 370,000;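 active = activation above the mean of all tested compounds plus 3 SD, computed per campaign excluding outliers beyond control limits, cut at about 13% in these data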
# Wee1 stabilizer – blocks degradation of human Wee1 kinase; P30291; AID 1321; HeLa Luc-Wee1K328M stability, luciferase luminescence; 100% = proteasome inhibitor MG132 effect; reporter increase, % at 5 µM; hit rate 1.2% among 220,000;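 active = activation above the mean of all tested compounds plus 3 SD, set per screening run, cut at about 8.8% in these data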;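 also: cells exposed to compound for 20 h before luminescence read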
# Hits are given with their value; - = inactive; ? = inconclusive; . = no result shown. Most compounds without a hit are left out; they make up all but 2.9% or so of the library.
SMILES,Runt-CBFb FRET,Runt-SMMHC FRET,AI-2 QS mod,RanGTP-Impb inh,KLK7 zymogen act,Wee1 stabilizer
CCOC(=O)C1=C(c2ccccc2)NC(N)=NC1c1ccc(OCc2ccc(C(=O)OC)cc2)cc1 (configuration not stated),-,-,-92,?,-,-
CC1(C)CC(=O)C=C(Nc2cccc(O)c2)C1,-,-,-,45,-,-
CCOC(=O)Nc1sc2c(c1C(=O)OCC)CCC2,-,-,-,-,-,-
Cc1nn(-c2ccccc2)c(NC(=O)c2cccs2)c(-c2ccccc2Cl)c1=O,-,-,-,-,-,-
CCOC(=O)/C(C#N)=C/c1c(N2CCN(c3cccc(Cl)c3)CC2)nc2c(C)cccn2c1=O,.,.,-,-,-,.
O=[N+]([O-])c1cnc(Sc2ccncn2)s1,-,-,-88,-,-,-
O=C(NCc1ccccn1)c1cc2c(ccc3ccccc32)oc1=O,104,.,-,37,-,-
COC(=O)c1c(NC(=O)c2ccco2)sc2c1CCN(C(C)C)C2,.,.,-,54,-,.
CCCC(=O)n1nc(-c2ccc(C)cc2)nc1NCc1ccco1,-,-,-,-,-,10.2
Cc1ccc2nc(Nc3ccc4[nH]c(=O)[nH]c4c3)c(-n3nc(C)cc3C)nc2c1,-,-,-,40,-,-
CCOC(=O)/C(C#N)=C/Nc1cc(OC)ccc1OC,-,-,-,-,-,-
COc1ccccc1N1CCN(C(=O)CCC(=O)Nc2nnc(CC(C)C)s2)CC1,.,.,-,-,-,.
CCc1ccc(N(C(=O)c2snc(C(N)=O)c2N)C(C(=O)NC2CCCC2)c2ccco2)cc1 (configuration not stated),.,.,-,-,-,.
COc1ccccc1-c1cc(C(=O)N2CCCc3ccccc32)no1,-,-,-,?,-,9.8
Clc1c(-c2ccccc2)nc2ccccn12,.,.,.,-,-,.
NC(=O)C[n+]1cccc2ccccc21,-,-,-,-,-,-
COc1ccc(Nc2c3ccccc3nc3ccccc23)cc1,.,.,-,67,-,.
COc1ccc(-n2cnnc2SCC(=O)Nc2cccnc2Cl)cc1,-,-,-,-,-,-
CCOC(=O)c1sc2cccc(F)c2c1N,-,-,-,-,-,33
O=C(COC(=O)c1ccc([N+](=O)[O-])s1)NCc1ccccc1,-,-,-,-,-,-
CC1=NOC(=O)/C1=C\c1ccc(-c2cccc(Cl)c2)o1,-,55,-,-,.,-
COc1ccc(N2CC(C)Cn3c2nc2c3c(=O)n(CCc3ccccc3)c(=O)n2C)cc1 (configuration not stated),-,-,-,41,-,.
CC(C)N(CCO)C(=O)C(c1ccccc1)c1ccccc1,-,-,-,-,-,11
c1ccc(Oc2c3ccccc3nc3ccccc23)cc1,-,74.3,-,-,.,-
NC(=S)c1cc2cc(Br)ccc2oc1=O,.,-,-,-,-,-
SMILES,Runt-CBFb FRET,Runt-SMMHC FRET,AI-2 QS mod,RanGTP-Impb inh,KLK7 zymogen act,Wee1 stabilizer
Oc1c(CN2CCN(c3ccccn3)CC2)cc(Cl)c2cccnc12,-,-,?,24,.,-
C[C@H](CO)N1C[C@H](C)[C@@H](CN(C)C(=O)NC2CCCCC2)Oc2c(NS(=O)(=O)c3cn(C)cn3)cccc2C1=O,.,.,.,.,-,.
CCOc1ccc(C2Nc3ccccc3NC3=C2C(=O)CC(C)(C)C3)cc1OC (configuration not stated),.,.,.,-,-,.
Cc1ccc(-c2nc3cnccn3c2Nc2c(C)cccc2C)o1,-,-,-,47,-,-
CNC(=O)c1cc(C(=O)c2ccc(F)cc2C(F)(F)F)c[nH]1,.,.,-,-,-,.
O=c1cc(N2CCCCCC2)[nH]c(=O)n1-c1ccc(Cl)cc1,-,-,-,129,-,-
Cc1nn(Cc2ccccc2Cl)c(Cl)c1C(=O)NCCc1ccccc1,-,-,-,-,-,10
O=C(N/N=C/c1cccnc1)c1ccccc1Br,.,.,-,-,-,.
O=C(NCc1cccs1)C(=O)NCC1OCCCN1S(=O)(=O)c1cc(F)ccc1F (configuration not stated),.,.,-,-,-,.
